Measured values: article PMC3932306 (Journal of natural products, 2013)

Assays:
human cathepsin H = human cathepsin H (Homo sapiens, UniProt P09668); test: Selectivity: cathepsin H inhibition; type: biochemical; conditions: at the highest assay concentrations
In short: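 Human cathepsin H (50 ng/mL) in 50 mM potassium phosphate, 3 mM cysteine, 1 mM EDTA, pH 6.4, with 200 µM Arg-AMC substrate. Dose-response ran with 0 min and 30 min enzyme–inhibitor preincubation, otherwise as for the cathepsin L assay, in technical triplicate.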

cathepsin L [1] = molecular target: T1, cathepsin L (Homo sapiens, UniProt P07711); test: Reversibility: preincubation-dilution experiment; type: biochemical; conditions: preincubation-dilution and activity-probe experiments
In short: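 Preincubation-dilution test: cathepsin L at 100-fold final assay concentration was incubated 30 min with a concentrated test compound in 2 µL. The mix was then diluted 100-fold into assay buffer containing 10 µM Z-FR-AMC, 200 µL final. AMC release was monitored continuously in kinetic mode for 2 h. Activity was compared against a vehicle control.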

cathepsin L [2] = molecular target: T1, cathepsin L; test: Active-site directed probe; type: binding; conditions: 30 min preincubation; enzyme 100 nM
In short: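 Test compound in a 6-point, 3-fold serial dilution (10% DMSO) was preincubated 30 min at room temperature with recombinant human cathepsin L in 100 mM sodium acetate, 1.0 mM EDTA, 4 mM DTT, pH 5.5. CLIK-148 and DMSO served as controls. Biotinylated epoxide probe DCG-04 (10 µM stock) was added for 30 min at room temperature. Samples were denatured at 70 °C for 5 min, run on 12% Bis-Tris SDS-PAGE and blotted to nitrocellulose. Detection used avidin/biotinylated HRP with chemiluminescence.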

[3] = system: Plasmodium falciparum falcipain proteases; conditions: cited from earlier work
murine cathepsin L = conditions: cited from earlier work
cathepsin L [4] = molecular target: T1, cathepsin L; test: Cathepsin L inhibition assay; type: biochemical; conditions: for Selectivity Index: IC50 of assayed protease / IC50 cathepsin L
In short: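 Recombinant human cathepsin L (3.0 ng/mL) with 20 µM Z-Phe-Arg-AMC in 50 mM sodium acetate, 100 mM NaCl, 1.0 mM EDTA, 4 mM DTT, pH 5.5, at 25 °C. Fluorescence read at 365/450 nm. Dose-response was […], 3-fold, 333–0.46 nM, in triplicate, with immediate mixing or 30 min enzyme–inhibitor preincubation. Data were scaled to E-64-c/DMSO controls and fitted to a four-parameter logistic model for IC50. Selectivity index = IC50 of the assayed protease / IC50 of cathepsin L for each condition.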

T1 sequence (P07711 114-333): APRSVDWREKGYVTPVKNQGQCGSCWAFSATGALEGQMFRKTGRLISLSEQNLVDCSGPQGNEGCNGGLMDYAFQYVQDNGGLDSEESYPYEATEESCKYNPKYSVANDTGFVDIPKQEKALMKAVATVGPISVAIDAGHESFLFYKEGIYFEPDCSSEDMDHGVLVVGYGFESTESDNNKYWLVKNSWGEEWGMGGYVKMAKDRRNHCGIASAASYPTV
Chain of human cathepsin H (P09668 116-335 limits assumed, other chains not shown): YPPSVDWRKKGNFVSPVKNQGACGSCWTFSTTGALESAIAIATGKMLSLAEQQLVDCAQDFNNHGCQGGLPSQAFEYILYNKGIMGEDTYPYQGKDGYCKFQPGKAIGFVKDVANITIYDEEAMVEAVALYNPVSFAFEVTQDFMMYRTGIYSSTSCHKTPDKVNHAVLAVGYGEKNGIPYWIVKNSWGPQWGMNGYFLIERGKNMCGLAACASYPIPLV

SMILES: CC[C@H](C)[C@@H](C(=O)O[C@@H](CC(C)C)C(=O)N[C@@H](CC(C)C)C(=O)N[C@@H](C)/C=C/C(=O)N1C(=O)C=C(OC)[C@@H]1C)N(C)C [compound 1, gallinamide A]
- activity against cathepsin H (in words) (human cathepsin H): inactive
- mode of inhibition (cathepsin L [1]): irreversible
- concentration giving complete loss of DCG-04 probe labeling (cathepsin L [2]): 333 nM
- concentration giving decreased DCG-04 probe labeling (cathepsin L [2]): 111 nM
- mode of inhibition of falcipain proteases ([3]; based on kinetic model fitting): covalent, irreversible inhibitor
- inhibition of P. falciparum falcipain proteases (in words) [3]: potent inhibition
- inhibition of murine cathepsin L (in words) (murine cathepsin L): moderate inhibition
- Selectivity Index (cathepsin L [4]; 0 min): 1
- Selectivity Index (cathepsin L [4]; 30 min): 1
- inhibition at 3 µg/mL (cathepsin L [4]; read-out: inhibition of cathepsin L): 97 to 99%
